The record followed here is ChEMBL document CHEMBL4052816, “Development of Clickable Monophosphoryl Lipid A Derivatives toward Semisynthetic Conjugates with Tumor-Associated Carbohydrate Antigens” (J Med Chem, 2017).

Series [1] concerns BMDM. The series is described as follows: Immunostimulatory activity in C57BL/6 mouse BMDM assessed as increase in IL-12 production at 20 ug/ml after 6 to 72 hrs by immunoassay. It counts as functional, cell-based. In outline:
(§1)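 Bone marrow macrophages from wild-type C57BL/6 mice (0.5 × 10^6/well) were grown for 24 h, then given fresh medium containing compound at 20 μg/mL for 6, 24, 48 and 72 h. Three independent experiments were run, means ± SD.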

In series [2] the test system is BMDM. The series is described as follows: Immunostimulatory activity in C57BL/6 mouse BMDM assessed as increase in GM-CSF production at 20 ug/ml after 6 to 72 hrs by immunoassay. It counts as functional, cell-based. In outline: as §1
Series [3] has as its system BMDM. The series is described as follows: Immunostimulatory activity in C57BL/6 mouse BMDM assessed as increase in CD86 production at 20 ug/ml after 6 to 72 hrs by flow cytometric method. It counts as functional, cell-based. In outline:
(§2)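 C57BL/6 BMDM (0.5 × 10^6/well) were stimulated with compound at 20 μg/mL for 6, 24, 48 and 72 h. Cells were then stained with phycoerythrin-conjugated anti-CD40, anti-CD80 or anti-CD86, plus allophycocyanin-conjugated anti-MHC class II. Isotype antibodies set nonspecific binding, and cells were analysed by flow cytometry. Three independent experiments were run.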
(In general: In flow cytometry, cells or beads pass a laser one at a time.)

Series [4] relates to THP-1. The series is described as follows: Immunostimulatory activity in human THP1 cells assessed as increase in TNF-alpha production at 20 ug/ml after 6 to 72 hrs by immunoassay. The series is classed as functional, cell-based. An outline of the steps:
(§3)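 THP-1 cells (0.5 × 10^6/well) were grown in RPMI/10% FBS for 24 h, then given fresh medium containing compound at 20 μg/mL for 6, 24, 48 and 72 h. Cell-free supernatants were assayed for IL-8 and IL-6 by ELISA, and for IL-10, IFN-γ and TNF-α by a human Th1/Th2 multiplex bead immunoassay. Results were pooled from three independent experiments, means ± SD.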

The test system of series [5] is BMDM. The series is described as follows: Immunostimulatory activity in C57BL/6 mouse BMDM assessed as increase in IL-4 production at 20 ug/ml after 6 to 72 hrs by immunoassay. It counts as functional, cell-based. An outline of the steps: as §1
The test system of series [6] is BMDM. The series is described as follows: Immunostimulatory activity in C57BL/6 mouse BMDM assessed as increase in CD80 production at 20 ug/ml after 6 to 72 hrs by flow cytometric method. The series is classed as functional, cell-based. An outline of the steps:
as §2

In series [7] the test system is BMDM. Kind of series: Immunostimulatory activity in C57BL/6 mouse BMDM assessed as increase in IL-5 production at 20 ug/ml after 6 to 72 hrs by immunoassay. It counts as functional, cell-based. In outline: as §1
Series [8] concerns THP-1. The series is described as follows: Immunostimulatory activity in human THP1 cells assessed as increase in IFN-gamma production at 20 ug/ml after 6 to 72 hrs by immunoassay. The series is classed as functional, cell-based. An outline of the steps: as §3
Series [9] can be described thus: Cytotoxicity against C57BL/6 mouse BMDM assessed as decrease in cell viability at 20 ug/ml after 6 to 48 hrs by SRB assay. The series is classed as cell-based. An outline of the steps: (§4)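 THP-1 cells and C57BL/6 wild-type bone marrow-derived macrophages were kept in RPMI with 10% FBS, penicillin and streptomycin at 37 °C and 5% CO2. BMDM medium also contained gentamycin. Cells were exposed to compound at 20, 10, 1 and 0.1 μg/mL, and viability was read with a colorimetric assay.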
In general terms: In SRB staining, fixed cells bind dye roughly in proportion to their protein.

The subject of series [10] is THP-1. The series is described as follows: Cytotoxicity against human THP1 cells assessed as decrease in cell viability at 0.1 to 20 ug/ml after 6 to 48 hrs by SRB assay. It counts as cell-based. In outline:
as §4

Series [11] deals with BMDM. Kind of series: Immunostimulatory activity in C57BL/6 mouse BMDM assessed as increase in IFN-gamma production at 20 ug/ml after 6 to 72 hrs by immunoassay. The series is classed as functional, cell-based. An outline of the steps:
as §1

The test system of series [12] is BMDM. The series is described as follows: Immunostimulatory activity in C57BL/6 mouse BMDM assessed as increase in MHC-class 2 production at 20 ug/ml after 6 to 72 hrs by flow cytometric method. It counts as functional, cell-based. An outline of the steps: as §2
Series [13] concerns BMDM. Kind of series: Immunostimulatory activity in C57BL/6 mouse BMDM assessed as increase in CD40 production at 20 ug/ml after 6 to 72 hrs by flow cytometric method. It counts as functional, cell-based. In outline:
as §2

The test system of series [14] is THP-1. The series is described as follows: Immunostimulatory activity in human THP1 cells assessed as increase in IL-8 production at 20 ug/ml after 6 to 72 hrs by ELISA. It counts as functional, cell-based. An outline of the steps:
as §3

Series [15] relates to BMDM. Kind of series: Immunostimulatory activity in C57BL/6 mouse BMDM assessed as increase in IL-2 production at 20 ug/ml after 6 to 72 hrs by immunoassay. The series is classed as functional, cell-based. In outline: as §1
Series [16] concerns BMDM. Kind of series: Immunostimulatory activity in C57BL/6 mouse BMDM assessed as increase in TNFalpha production at 20 ug/ml after 6 to 72 hrs by ELISA. It counts as functional, cell-based. In outline: as §1
For series [17], the system named is BMDM. The series is described as follows: Immunostimulatory activity in C57BL/6 mouse BMDM assessed as increase in IL-10 production at 20 ug/ml after 6 to 72 hrs by immunoassay. The series is classed as functional, cell-based. An outline of the steps:
as §1

Series [18] relates to BMDM. The series is described as follows: Immunostimulatory activity in C57BL/6 mouse BMDM assessed as increase in IL-6 production at 20 ug/ml after 6 to 72 hrs by ELISA. The series is classed as functional, cell-based. In outline: as §1
(In general: An ELISA detects its analyte on a solid surface through an enzyme-linked reagent.)

For series [19], the system named is THP-1. The series is described as follows: Immunostimulatory activity in human THP1 cells assessed as increase in IL-10 production at 20 ug/ml after 6 to 72 hrs by immunoassay. The series is classed as functional, cell-based. In outline: as §3
The test system of series [20] is THP-1. The series is described as follows: Immunostimulatory activity in human THP1 cells assessed as increase in IL-6 production at 20 ug/ml after 6 to 72 hrs by ELISA. It counts as functional, cell-based. An outline of the steps:
as §3

Activity calls are given as the source filed them. The rule behind the calls is not given here.

As to `C#CCCCCNC(=O)[C@H]1O[C@@H](OC[C@H]2OC(O)[C@H](NC(=O)C[C@H](O)CCCCCCCCCCC)[C@@H](OC(=O)C[C@H](O)CCCCCCCCCCC)[C@@H]2O)[C@H](NC(=O)C[C@@H](CCCCCCCCCCC)OC(=O)CCCCCCCCCCC)[C@@H](OC(=O)C[C@@H](CCCCCCCCCCC)OC(=O)CCCCCCCCCCCCC)[C@@H]1OP(=O)(O)O` (some centres not stated), the outcome in [1], in [2], in series [3], in series [5], in series [6] and in [7] was inactive. Also, the outcome in series [8], in [11], in series [12], in [13], in series [15] and in [17] was inactive. Besides, the result in [4], in series [14], in series [16], in series [18] and in series [19] was Active. Further, the results for the Activity entry in [9] and in [10] were “Toxic” and “Non-Toxic”, respectively.

With `CCCCCCCCCCCCCC(=O)O[C@H](CCCCCCCCCCC)CC(=O)O[C@@H]1[C@@H](NC(=O)C[C@@H](CCCCCCCCCCC)OC(=O)CCCCCCCCCCC)[C@H](OC[C@H]2OC(O)[C@H](NC(=O)C[C@H](O)CCCCCCCCCCC)[C@@H](OC(=O)C[C@H](O)CCCCCCCCCCC)[C@@H]2O)O[C@H](C(=O)NCCCCCSCCCO[C@H]2O[C@H](CO)[C@H](O)[C@H](O)[C@H]2NC(C)=O)[C@H]1OP(=O)(O)O` (some centres not stated), the outcome in series [1], in series [2], in [3], in series [5], in [6] and in [7] was inactive. In addition, the result in series [11], in [12], in series [13], in series [15] and in series [17] was inactive. In addition, the outcome in series [20], in series [8], in series [14], in series [16] and in series [19] was Active. Further, the results for the Activity result in series [9] and in [10] were “Toxic” and “Non-Toxic”, respectively.

With `CCCCCCCCCCCCCC(=O)O[C@H](CCCCCCCCCCC)CC(=O)O[C@@H]1[C@@H](NC(=O)C[C@@H](CCCCCCCCCCC)OC(=O)CCCCCCCCCCC)[C@H](OC[C@H]2OC(O)[C@H](NC(=O)C[C@H](O)CCCCCCCCCCC)[C@@H](OC(=O)C[C@H](O)CCCCCCCCCCC)[C@@H]2O)O[C@H](C(=O)NCCCCCCN=[N+]=[N-])[C@H]1OP(=O)(O)O` (some centres not stated), the outcome in series [1], in [2], in series [3], in series [5], in series [6] and in [7] was inactive. The result in series [8], in series [11], in [12], in [13], in series [15] and in series [17] was inactive. The result in series [4], in series [14] and in series [19] was Active. Further, in [10], the Activity result is “Non-Toxic”.

Consider `CCCCCCCCCCCCCC(=O)O[C@H](CCCCCCCCCCC)CC(=O)O[C@@H]1[C@@H](NC(=O)C[C@@H](CCCCCCCCCCC)OC(=O)CCCCCCCCCCC)[C@H](OC[C@H]2OC(O)[C@H](NC(=O)C[C@H](O)CCCCCCCCCCC)[C@@H](OC(=O)C[C@H](O)CCCCCCCCCCC)[C@@H]2O)O[C@H](C(=O)NCCCCCSCCCO[C@H]2O[C@H](CO)[C@H](O)[C@H](O[C@@H]3O[C@H](CO)[C@H](O)[C@H](O)[C@H]3O)[C@H]2NC(C)=O)[C@H]1OP(=O)(O)O` (some centres not stated), for which the outcome in series [1], in [2], in series [3], in [5], in [6] and in [7] was inactive. The result in series [11], in [12], in series [13], in [15], in series [16] and in [17] was inactive. Further, the result in series [4], in series [8], in series [14], in series [18] and in [19] was Active. In addition, the Activity result in series [10] was “Non-Toxic”.

As to `CCCCCCCCCCCCCC(=O)O[C@H](CCCCCCCCCCC)CC(=O)O[C@@H]1[C@@H](NC(=O)C[C@@H](CCCCCCCCCCC)OC(=O)CCCCCCCCCCC)[C@H](OC[C@H]2OC(O)[C@H](NC(=O)C[C@H](O)CCCCCCCCCCC)[C@@H](OC(=O)C[C@H](O)CCCCCCCCCCC)[C@@H]2O)O[C@H](C(=O)O)[C@H]1OP(=O)(O)O` (some centres not stated), the result in series [1], in [2], in [3], in series [5], in series [6] and in series [7] was inactive. The outcome in series [8], in series [11], in series [12], in series [13], in series [15] and in [17] was inactive. The result in series [20], in series [4], in series [14], in series [16], in series [18] and in [19] was Active. Moreover, the Activity entry in series [10] is “Non-Toxic”.

Take `CCCCCCCCCCCCCC(=O)O[C@H](CCCCCCCCCCC)CC(=O)O[C@@H]1[C@@H](NC(=O)C[C@@H](CCCCCCCCCCC)OC(=O)CCCCCCCCCCC)[C@H](OC[C@H]2OC(O)[C@H](NC(=O)C[C@@H](CCCCCCCCCCC)OC(=O)C[C@H](O)CCCCCCCCCCCCC)[C@@H](O)[C@@H]2O)O[C@H](CO)[C@H]1OP(=O)(O)O` (some centres not stated): the result in [3], in [6], in series [12], in series [13], in series [14] and in series [19] was Active. Also, the result in series [8] was inactive.
